Results on five molecules are retold here after PMC9530962 (Redox Biology, 2022).

Each structure is given as a SMILES string. Read-outs that look alike come from different tables or passages of the source.

A short description of one data set: Aristolochic lactam. It counts as in vivo. To be noted: rats, after oral gavage of AAI.
Data set [1] relates to Nrf2-HO-1 antioxidant pathway. It counts as cell-based. The note with it: NRK52E.
Data set [2] relates to TNF-α/NF-κB signaling pathway. Type of data set: cell-based. The note with it: NRK52E.
The format of data set [3] is in vivo, SD rats. The gist of the method:
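Male SD rats (8 weeks, 200 ± 20 g) were acclimated for 1 week. Each rat got one intragastric dose of AAI, alone or with lycopene; controls were n = 6. Three rats were killed at each time point: 0.25, 0.5, 1, 2, 4, 8, 12, 24 and 48 h. Kidney (0.3–1 g) was homogenized in normal saline at 1:3 (w:v), and AAI was measured by HPLC.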

A short description of data set [4]: HPLC determination of lycopene content in rat kidney after oral gavage. It counts as in vivo, SD rats. To be noted: rats. In outline: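 Rats (male SD) got one intragastric dose of AAI plus lycopene, and three were killed per time point (0.25–48 h). For each sample, 0.5 g kidney was homogenized with 1 ml saline. Protein in 100 μL homogenate was precipitated with 100 μL absolute ethanol, then 200 μL n-hexane (0.01% BHT) was added. HPLC used a C18 column (150 × 4.6 mm, 5 μm) with methanol:acetonitrile:dichloromethane 50:33:17, detection at 472 nm, 25 °C.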

Data set [5] has as its system C57BL/6 mice with renal injury induced by aristolochic acid exposure. In words: AAN mouse model: body weight, kidney coefficient, HE/PAS histopathology. It counts as in vivo. The gist of the method:
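Male SPF C57BL/6 mice (6 weeks, 18–20 g) were acclimated for 1 week, then split into 5 groups (n = 6). Dosing was intragastric for 28 days, with vehicle 0.5% CMC. AAI 10 mg/kg/day was given at 13:00, and LYC 5 or 20 mg/kg/day at 08:00. Mice were killed 24 h after the last dose. Kidney coefficient = kidney/body weight. Kidney sections were stained with HE, PAS and Masson and scored for histopathology and tubular injury.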

Data set [6] has the same test system. The experiment in a line: Renal function, kidney injury markers and oxidative stress markers in AAN mice. It counts as in vivo. The note with it: for Cr and BUN levels in the serum: mice. The gist of the method:
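C57BL/6 AAN model: AAI 10 mg/kg/day intragastric for 28 days, with LYC 5 or 20 mg/kg/day given separately. Blood was taken 24 h after the last dose and centrifuged at room temperature for serum. Serum creatinine and BUN were measured with commercial kits, and serum KIM-1 and NGAL by ELISA. MDA, SOD, T-AOC and GSH-PX were measured with commercial kits.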

The test system is the same in data set [7]. Type of data set: in vivo.
For data set [8], the system named is NRK52E cells. The experiment in a line: NRK52E cytotoxicity. Type of data set: cell-based. The note with it: NRK52E. The gist of the method:
(§1)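 NRK52E rat tubular epithelial cells were seeded at 8000 cells/well. Treatment was 24 h with AAI (0–80 μM) or LYC (0–40 μM), or AAI 40 μM with LYC 5 or 10 μM; drug went in by medium change at 40–50% density. CCK-8 (10% in serum-free DMEM) was added for 2 h at 37 °C and A450 read. Viability % = (OD sample − OD blank)/(OD control − OD blank) × 100. Morphology and confluence were viewed by light microscopy.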

Data set [9] has as its system NRK52E cells. It counts as cell-based.
The test system of data set [10] is Nrf2 antioxidant system, NF-κB signaling pathway and apoptosis-related genes in kidney. In words: Nrf2 system, NF-κB pathway and apoptosis gene expression in kidneys of AAN mice. Type of data set: in vivo, C57BL/6 mice.
For data set [11] the following is noted: oral gavage of lycopene; ref Previous studies; cited from earlier work.
A further data set can be described thus: NRK52E cytotoxicity. Type of data set: cell-based. To be noted: rat, NRK52E renal tubular epithelial cells. The gist of the method: as §1
Setting [12] is: mice, AAN group (AAI 10 mg/kg/day, 28 days).

As for `COc1cccc2c1cc1c3c(cc4c(c32)OCO4)C(=O)N1` [ALI, Aristolochic lactam], in “Aristolochic lactam”, the “accumulation of ALI in the kidney after 2 h” value is “no accumulation”.
Turning to `CC(=O)O[C@@H]1CC[C@@]2(C)[C@@H](CC[C@]3(C)[C@@H]2C(=O)C=C2[C@@H]4[C@@H](C)[C@H](C)CC[C@]4(C)CC[C@]23C)[C@@]1(C)C(=O)O` [AKBA, Acetyl-11-keto-β-boswellic acid], in [1] (AKBA 40 μM, AAI 40 μM), the “content of ROS in the cells” value is recorded as “decreased” and the “expression of Nrf2, keap-1, HO-1, NQO1” value is on record as “increased”. In data set [2] (AKBA 40 μM, AAI 40 μM), the “expression of Bcl-2” value is “increased” and the “expression of NF-κB, TNF-α, Bax, Cleaved-Caspase3” value is on record as “decreased”.
On to `CC(C)=CCC/C(C)=C/C=C/C(C)=C/C=C/C(C)=C/C=C/C=C(C)/C=C/C=C(C)/C=C/C=C(\C)CCC=C(C)C` [Lycopene], for which the “content of AAI in the kidney of rats fed with lycopene compared with AAI alone” value in [3] (AAI + lycopene vs AAI alone) was “no significant difference”. Also, in data set [4], the “time of highest lycopene content in the kidney” value was 6 h. Further, in data set [4] (24 h), the “lycopene content in the kidney after 24 h” value was ~0. The “damaged renal tissue (HE and PAS staining)” value in data set [5] (AAN mice after lycopene intervention) is listed as “significant improvement”. Also, in [5] (AAN mice, AL20 group (LYC 20 mg/kg/d + AAI 10 mg/kg/day, 28 days)), the body weight entry is on record as “increased”. Also, the “renal tubular structure (HE and PAS staining)” value in data set [5] (mice, LYC group (LYC 20 mg/kg/d alone)) is “intact without signs of lesions”. Besides, in [6] (AAN mice), the “expression of AAI-induced lipid peroxidation product (MDA)” value is “significantly decreased”; the “expression of antioxidant enzyme systems (T-AOC, SOD, and GSH-PX)” value is “increased”. The “expression levels of KIM-1 and NGAL induced by AAI” value in [6] (AAN mice, serum, ELISA) was “significantly reduced”. For the same molecule, in data set [6] (LYC group), the “Cr and BUN levels in the serum” value is reported as “significantly lower”. The “degree of renal fibrosis (MASSON staining)” value in [7] (AAN mice after LYC intervention) is “alleviated”. In addition, in data set [7] (AAN mice, LYC 5 and 20 mg/kg/d, Western-blot, RT-PCR, ELISA), the “expression of TNF-α, IL-6, IL-10 and IL-12 in the kidneys” value is “reversed the expression of these genes in a dose-dependent manner”. Further, in the data set with NRK52E cells [8] (LYC 5 μM, 10 μM together with AAI, 24 h, dose-dependent), the cell viability entry was “increased”. Moreover, the Nrf2 intranuclear expression result in [1] (AAI plus LYC intervention, dose-dependent) is listed as “significant increase”. Moreover, in data set [1] (AAI plus LYC intervention, dose-dependent, DCFH-DA), the “content of ROS” value was “significant decrease”. Besides, the NF-κB-P65 nuclear expression entry in data set [2] (AAI plus LYC intervention, immunofluorescence) is reported as “significantly decreased”. Further, in data set [2] (AAI plus LYC treatment), the “expression of NF-κB-p65, TNF-α, IL-6, IkB and IL-12” value was “reversed the expression of these proteins”. The “expression of IL-1β in the cells” value in [2] (LYC treatment vs AAI group, immunofluorescence) is listed as “significantly decreased”. Also, the “expression of Bax, Cleaved-Caspase3, Cleaved-Caspase9, Bcl-2, Caspase-3, and Caspase-9” value in the data set with NRK52E cells [9] (AAI plus LYC intervention, Western-blot and RT-PCR) is recorded as “reversed the expression of these proteins”. Besides, in the data set with NRK52E cells [9] (AAI plus LYC intervention, flow cytometry), the “number of apoptotic cells” value is recorded as “significantly decreased”. The cellular mitochondrial damage entry in the data set with NRK52E cells [9] (AAI plus LYC intervention, transmission electron microscopy) is “significantly reduced”. The “expression of NF-κB-p65, TNF-α, IL-6, IL-10, IL-1β, IκB and IL-12 in the kidney” value in [10] (LYC intervention) was “reversed the expression of these genes in a dose-dependent manner”. Moreover, the “Nrf2, Keap-1, HO-1, NQO1, GSH-PX and SOD expression in the kidneys” value in data set [10] (lycopene treatment) is listed as “reversed the expression of these proteins”. Further, in data set [11], the “time at which lycopene is most abundant in the kidney” value is 6 to 8 h.
For `COc1cccc2c1cc([N+](=O)[O-])c1c(C(=O)O)cc3c(c12)OCO3` [AAI, Aristolochic acid A], the “AA-I contents in kidney” value was found to be 0 in [3] (rats, Group AAI + LYC, 15min after intragastric administration); 7.955 ± 0.8107 in [3] (rats, Group AAI + LYC, 30min); 0 in data set [3] (rats, Group AAI + LYC, 1h); 1.516 ± 0.1493 in data set [3] (rats, Group AAI + LYC, 2h); 0 in data set [3] (rats, Group AAI + LYC, 4h); 0 in data set [3] (rats, Group AAI + LYC, 8h). The “AA-I contents in kidney” value in [3] (rats, Group AAI + LYC, 12h) stood at 0; in data set [3] (rats, Group AAI + LYC, 24h), 0; in data set [3] (rats, Group AAI + LYC, 48h), 0; in [3] (rats, Group AAI, 15min after intragastric administration), 0; in data set [3] (rats, Group AAI, 30min), 8.546 ± 1.478; in data set [3] (rats, Group AAI, 1h) it was 0. For the same molecule, the “AA-I contents in kidney” value in data set [3] (rats, Group AAI, 2h) came to 1.616 ± 0.04743; in [3] (rats, Group AAI, 4h), 0; in [3] (rats, Group AAI, 8h), 0; in data set [3] (rats, Group AAI, 12h), 0; in [3] (rats, Group AAI, 24h) it was 0; in data set [3] (rats, Group AAI, 48h), 0. Moreover, the “time after feeding at which AAI has been metabolized completely in the kidney” value in data set [3] (rats, oral gavage of AAI) was 2 h. Besides, the “contents of CR and BUN in the serum (preliminary experiment)” value in data set [5] (mice, AAI 10 mg/kg/day, vs normal control) is “significantly increased”. Moreover, the body weight result in data set [5] (setting [12]) is given as “significantly reduced”. Besides, the “scores of renal histopathology and tubular injury” value in [5] (setting [12]) is on record as “significantly increased”. Moreover, the renal index result in [5] (mice, AAN group (AAI 10 mg/kg/day, 28 days) vs control) is on record as “significantly lower”. Moreover, the “Cr and BUN levels in the serum” value in data set [6] (AAN group vs control) is listed as “significantly higher”. Further, in data set [7] (mice, AAN group vs control), the “renal interstitium fibrosis (MASSON staining)” value is recorded as “severely fibrotic”. The “expression of IL-12 in the kidneys” value in data set [7] (model mice vs control) is “decreased”. Also, the “expression of TNF-α, IL-6, IL-10 in the kidneys” value in [7] (model mice vs control) is recorded as “increased”. For the same molecule, in the data set “NRK52E cytotoxicity”, the viability (commonly the share of living cells, or the viability signal relative to a control) at 24 h, 40 μM is 60%. In the data set with NRK52E cells [8] (AAI group, light microscopy), the “degree of cell fusion” value is “about 50%”. Further, in data set [1] (AAI exposure vs control), the “expression of Nrf2, Keap-1, HO-1, NQO1, GSH-PX, and SOD” value is recorded as “decreased”. The “content of ROS” value in data set [1] (AAI group vs control) was “increased”. Also, the “expression of NF-κB-p65, TNF-α, and IL-6” value in [2] (AAI group vs control) was “increased”. In data set [2] (AAI group, immunofluorescence), the NF-κB-P65 nuclear expression entry was “significantly increased”. For the same molecule, the “number of apoptotic cells (early and late)” value with NRK52E cells [9] (AAI group vs control, flow cytometry) is reported as “significantly increased”.
On to `Cc1ccccc1C(=O)N1CCc2cc(-c3nc(NC(=O)Cc4ccc5c(c4)OCO5)sc3C)ccc21` [ML385], for which the “effect of LYC on NF-κB, TNF-α, Bax, Cleaved-Caspase-3 and BCL-2 expression when ML385 was added” value in data set [2] (ML385 5 μM, AAI 40 μM, LYC) was “significantly reduced or even ineffective”. In the data set on NRK52E cells [9] (AAI, LYC, ML385), the “effect of LYC on apoptosis (DAPI staining) after the addition of ML385” value is listed as “the effect of LYC was inhibited”.
